# GASC-1 inh = human JMJD2C demethylase inhibition; Q9H3R0; GST-JMJD2C(1-420) H3K9me3 demethylation, DELFIA europium; inhibition, % at 2.35 µM; 330,000 compounds, 0.069% hits; AID 2099;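 active = more than half of a compound's replicate wells show inhibition beyond 50%, single wells judged on their own value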;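 also: signal counts dimethyl H3K9 product captured on neutravidin plate; 0% = median of DMSO wells and 100% = 0.3 times that DMSO median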
# Target sequence (Q9H3R0 1-420 limits assumed): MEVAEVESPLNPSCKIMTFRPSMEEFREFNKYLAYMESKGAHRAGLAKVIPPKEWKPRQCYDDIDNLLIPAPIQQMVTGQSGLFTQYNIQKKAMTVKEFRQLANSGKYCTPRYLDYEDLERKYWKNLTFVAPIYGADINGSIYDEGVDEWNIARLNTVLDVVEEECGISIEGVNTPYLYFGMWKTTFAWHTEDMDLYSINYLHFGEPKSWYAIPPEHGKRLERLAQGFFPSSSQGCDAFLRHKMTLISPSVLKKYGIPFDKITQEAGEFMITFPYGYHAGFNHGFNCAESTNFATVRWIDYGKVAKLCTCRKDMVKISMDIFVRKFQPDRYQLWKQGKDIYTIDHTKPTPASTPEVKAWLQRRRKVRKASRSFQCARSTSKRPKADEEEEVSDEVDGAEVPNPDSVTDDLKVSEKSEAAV
# T cell HTS = T cell immune modulators affecting CD8 T cell-vesicle binding | 2C CD8+ T cell-vesicle binding, flow cytometry; stronger effect = lower value | response (vesicle binding), % at 7 µM | 330,000 compounds, 0.068% hits | AID 2052;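 active = response, share of CD8 T cells binding vesicles, and their 90th percentile fluorescence all below set limits, cut at about 80% in these data, passing the limit was not always enough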;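 also: values below 100% mean blocked vesicle binding to the CD8+ T cells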
#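 Read-out – percent CD8+ FL2 mean versus row control · System – murine 2C transgenic CD8+ T lymphocytes · Times – 1.5 h cell–vesicle binding at 37 °C, then 20 min icy labelling · Control set – naked vesicles low, QL9 vesicles with vehicle high · Detection – cytometric PE anti-B7-1 and Alexa647 anti-CD8 signals after 1% paraformaldehyde fixation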
# Mot1-301 SUMO = SUMOylation pathway inhibition by Mot1-301 growth rescue | AID 2716 | S. cerevisiae Mot1-301 growth rescue, ATP luminescence, 38.5C; percent above DMSO median, 100 means doubled | growth rescue, % at 18.8 µM | 320,000 compounds, 1% hits;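 active = every valid replicate shows activation above 250% relative to neutral control wells; inactive = the rest, any valid replicate at or below 250%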;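 also: OY570 slx delta 5 strain wells were the positive control but not used for scaling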
# HIF activator = HIF pathway transcriptional activation; U2OS HRE-luciferase reporter, luminescence; normalized: DMSO 0%, desferrioxamine 100%; activation, % at 7.5 µM (by protocol); 300,000 compounds, 0.32% hits;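 active = mean activation of at least 10% of the iron chelator positive control signal, with at least half of replicates also reaching 10%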
# Yeast Mot1 SUMO = inhibits SUMO pathway, affecting Mot1-301 yeast growth | shares compounds with Mot1-301 SUMO | S. cerevisiae Mot1-301 galactose growth, ATP luminescence, 24 h; -100 = growth of slx-deleted rescue strain | growth activity, percent, % at 42 µM | 2,300 tested, under 10 active | AID 493004;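 active = Signal drops as the depositor expects, and the fitted half-maximal dose is no more than ten times the top valid tested dose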;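 also: more negative values mean stronger growth rescue toward the control strain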
# Starred values were filed as active, the others as inactive; i = inactive; x = no result shown; + = active, no number; [ ] = another dose, or the depositor's remark. Sampled rows, rich in hits. Any-hit rate of the full collection: about 1.4%.
SMILES,GASC-1 inh,T cell HTS,Mot1-301 SUMO,HIF activator,Yeast Mot1 SUMO
Fc1ccc(NC(=S)N2CCCN(c3ccc(C(F)(F)F)cn3)CC2)c(F)c1,-21.8,90.8,5.9,-0.2,x
Cn1c(/C=N/Nc2nc3ccccc3[nH]2)nc2ccccc21,1.3,301.1,-10.5,7.8,x
CCN(CC)S(=O)(=O)c1ccc(NC(=O)c2ccc(N3CCCC3=O)cc2)cc1,3.6,100.7,-4.9,x,x
COc1ccccc1N1CCN(C(=O)c2ccc(N3CCCCS3(=O)=O)cc2)CC1,0.4,317.3,607.3*,-0.3,0.6
COCC(=O)NNC(=O)c1ccccc1OC,-2.9,75.0,438.2*,-0.1,-0.1
COCC(=O)n1nc(NCc2ccc(OC)cc2)nc1NCc1ccc(OC)cc1,-8.5,136.4,394.4*,0.2,0.2
Cc1ccc(S(=O)(=O)Oc2ccccc2N2C(=O)C3CC=CCC3C2=O)cc1 (centres undefined),27.5,377.6,+,-0.1,-1.2
Cc1cc(C)n(CCCNC(=O)CN(C)S(=O)(=O)c2ccc(Cl)cc2)n1,4.8,611.6,816.9*,-5.6,-0.1
Cn1c(CCNC(=O)c2ccco2)nc2cc(NC(=O)NC3CCCCC3)ccc21,1.6,148.9,-4.8,2.1,x
COC(=O)[C@@H](NC(=O)Nc1ccc(S(N)(=O)=O)cc1)C(C)C,1.8,216.2,373.3*,0.4,0.0
CCOc1ccccc1N1CCN(C(=O)c2cc(-c3cccnc3)nc3c(Cl)cccc23)CC1,7.4,218.1,288.2,2.8,x
CC(=O)N1N=C(c2ccc(C(C)(C)C)cc2)OC1(C)C,1.3,137.7,535.8*,-0.1,0.1
COc1ccc(CCC(=O)NNC(=S)Nc2cccc(C(C)=O)c2)cc1,2.6,153.0,+,0.0,-0.2
O=C(COC(=O)Cc1ccsc1)Nc1ccc(Br)cc1F,-2.5,302.4,1.4,x,x
COc1ccc([N+](=O)[O-])c2c(=O)ccoc12,-0.6,268.1,585.2*,0.1,-0.2
CN(C)CCN(Cc1ccc(Cl)cc1)c1ccccn1,-15.5,146.8,558.2*,0.2,-0.6
CCNc1ccccc(C(=O)/C=C/c2ccc3c(c2)OCO3)c1=O,-1.5,242.9,438.6*,0.1,-0.4
COc1ccc(Cn2c(=O)c3[nH]cnc3n(-c3ccccc3C)c2=O)cc1,-11.7,758.7,-9.0,0.1,x
COc1ccc(NC(=O)Nc2ccccc2C(=O)N2CCCC2)cc1,2.3,354.7,739.5*,2.1,-0.3
Cc1ccc(N(CC(=O)NC2CCCC2)C(=O)CCC(=O)Nc2ccccn2)cc1C,-8.2,182.8,439.1*,-4.4,-0.1
CCOC(=O)C1CCN(Cc2ccc(OCc3ccccc3)cc2)CC1,7.9,190.1,554.9*,1.6,-0.9
COc1ccc(CCNC(=O)C/C(C)=N/NC(=O)COc2ccc(C)cc2Br)cc1OC,-51.5,257.8,904.0*,0.6,0.3
COc1cccc(Cn2cnc3c(NS(=O)(=O)c4cccc(Cl)c4Cl)c(C)c(C)cc32)c1,4.6,642.5,410.7*,-1.2,-0.8
CCN(CCn1cccn1)C(=O)C1CCC(=O)N(CCc2cccc(F)c2)C1 (centres undefined),6.8,228.9,689.2*,-0.1,-0.2
CCCC(=O)NC(c1ccccc1Cl)c1c(O)ccc2ccccc12 (centres undefined),-4.9,380.8,-8.3,-0.2,x
SMILES,GASC-1 inh,T cell HTS,Mot1-301 SUMO,HIF activator,Yeast Mot1 SUMO
CNC[C@@H]1Oc2c(NC(=O)Nc3ccccc3)cccc2C(=O)N([C@@H](C)CO)C[C@H]1C,50.9*,462.2,5.2,x,x
CN(CC(=O)Nc1n[nH]c(=S)s1)S(=O)(=O)c1cccc2cccnc12,-0.6,178.7,-11.8,-0.3,x
COc1ccccc1CNC(=O)C(=O)NCC1CCCN1S(=O)(=O)c1cccs1 (centres undefined),-2.0,208.8,290.2,0.1,x
CCOc1cc(C(N)=O)cc(Cl)c1OCc1ccccc1,6.7,134.2,441.6*,-0.9,-0.1
CN(Cc1nc(Cc2cccc(F)c2)no1)CC1CCOCC1,-1.4,195.5,x,-0.1,x
COc1cnc(-c2ccccn2)nc1N(C)C,9.8,187.3,-7.1,78.2*,x
CCC(C)CCCCNC1=NCCS1 (centres undefined),-1.3,369.9,-11.2,0.1,x
COc1cc(/C=N/n2cnnc2)ccc1OCc1ccc(C)cc1,7.6,191.6,141.8,2.0,x
Cc1[nH]oc(=O)c1N=Nc1c(Cl)cccc1Cl,2.4,636.5,358.3*,-0.2,-0.4
CCOc1ccc(C(=O)Cn2cnc3ccccc3c2=O)cc1,-3.3,191.1,-1.2,4.7,x
CN(C(=O)c1cccnc1)c1nnc(-c2cnccn2)s1,7.2,566.2,0.6,0.3,x
COc1cc(C(C)=O)ccc1OCC(O)Cn1nc(C)c(Br)c1C (centres undefined),29.2,156.3,9.8,0.7,x
CC(=O)c1ccc(-c2ccc(C(=O)NC3CCCCCC3)o2)cc1,6.1,330.3,-8.8,0.2,x
N#CCCN(Cc1cccnc1)C(=O)Nc1cccc(Cl)c1,17.1,256.3,+,1.2,0.3
CCOc1ccc(Cl)cc1CNc1nnnn1CC,6.8,300.9,463.6*,-0.4,0.5
O=C(c1ccco1)N1CCN(S(=O)(=O)c2c(Cl)cccc2Cl)CC1,-1.1,342.6,0.2,0.5,x
O=C(CNC(=O)c1ccco1)OCC(=O)c1cccc2ccccc12,4.4,192.3,434.4*,-0.1,-0.2
COCCNC(=O)C(OC(=O)c1ccco1)c1ccccc1F (centres undefined),-7.7,331.6,-13.6,0.1,x
Cc1ccn2cc(-c3cnoc3C)nc2c1,-20.9,128.9,691.6*,1.5,-0.1
CCOc1cccc(-c2c(C(=O)N/N=C(\C)c3ccncc3)nnn2-c2nonc2N)c1,-2.4,388.1,22.6,-0.4,x
Cc1ccc(-c2csc(NC(=O)c3ccc(F)cc3)c2C(=O)O)cc1,0.4,99.0,-31.6,0.7,x
CCCC(=O)c1ccc(N2CCN(C(=O)c3ccc(Br)cc3)CC2)c(F)c1,-4.5,327.2,8.3,-0.4,x
COc1ccccc1NC(=S)N(Cc1ccccc1)Cc1cccs1,8.1,120.0,+,0.5,-0.1
COc1ccc(C(=O)/C=C/Nc2ccc(S(=O)(=O)Nc3onc(C)c3C)cc2)cc1,-9.4,417.9,7.8,0.0,x
O=C(Nc1ccc(F)cc1F)N1CCCN(c2ccc(C(F)(F)F)cn2)CC1,-3.1,283.6,548.0*,-0.2,-0.5
SMILES,GASC-1 inh,T cell HTS,Mot1-301 SUMO,HIF activator,Yeast Mot1 SUMO
O=[N+]([O-])c1ccc(O)c(/C=N/Nc2nc3ccccc3[nH]2)c1,5.3,259.4,6.2,-2.3,x
NC(=NCCc1c[nH]c2ccccc12)NC(=O)c1ccc(F)cc1,19.8,298.7,8.3,0.3,x
CCN=C1S/C(=C/c2ccc(-c3ccc(F)cc3)o2)C(=O)N1CC,2.7,3.7,955.6*,1.0,-0.6
Cc1ccc(SCCNC(=O)CN2C(=O)c3ccccc3S2(=O)=O)cc1,-0.8,290.0,397.8*,-3.2,-0.2
CC1(C)C2CC=C(/C=N/NC(=S)Nc3cccnc3)C1C2 (centres undefined),6.0,250.4,744.5*,1.0,0.0
C[C@H](CO)N1C[C@H](C)[C@@H](CN(C)S(=O)(=O)c2ccc(F)cc2)Oc2c(NC(=O)CCC(F)(F)F)cccc2C1=O,26.4,115.3,122.5,x,x

# Compound activity: PubChem, several laboratories
